According to ChEMBL document CHEMBL1144120, “In vitro evaluation of antifungal properties of phenylpropanoids and related compounds acting against dermatophytes” (1999):
In brackets after ≈: the same amount, converted by molar mass. Activity calls are given as the source filed them. The rule behind the calls is not given here.

Columns and labels:
Epidermophyton floccosum [1] = assay: Antifungal activity against Epidermophyton floccosum C 114 by agar dilution method; assay type: functional
How it was run: (§1)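 Dermatophytes were tested by agar dilution on Sabouraud chloramphenicol agar in 96-well plates. DMSO stock solutions were serially two-fold diluted into the medium to give final concentrations of 0.10–50 µg/mL, with DMSO not exceeding 2%. Each well received 5 µL of spore suspension.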

Nannizzia gypsea [2] = assay: Antifungal activity against Microsporum gypseum C 115 up to 50 ug/mL by agar dilution method; assay type: functional, organism-based; how it was run: as §1
Trichophyton rubrum [3] = assay: Antifungal activity against Trichophyton rubrum C 113 up to 50 ug/mL by agar dilution method; assay type: functional, organism-based; how it was run: as §1
Aspergillus fumigatus = assay: Antifungal activity against Aspergillus fumigatus ATCC 26934 by agar dilution method; assay type: functional, organism-based
How it was run: (§2)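 Sabouraud chloramphenicol agar dilution in 96-well plates. Strains were grown on Sabouraud chloramphenicol agar slants for 48 h at 30 °C and suspended in sterile distilled water, adjusted to 10^6 viable cells/mL. DMSO stocks were serially two-fold diluted into the agar to give 0.10–50 µg/mL, with DMSO ≤2% final. 5 µL inoculum per well; incubated 24, 48 or 72 h at 30 °C per control growth; MIC recorded.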

Nannizzia gypsea [4] = assay: Antifungal activity against Microsporum gypseum C 115 by agar dilution method; assay type: functional; how it was run: as §1
Epidermophyton floccosum [5] = assay: Antifungal activity against Epidermophyton floccosum C 114 up to 50 ug/mL by agar dilution method; assay type: functional, organism-based; how it was run: as §1
Microsporum canis [6] = assay: Antifungal activity against Microsporum canis C 112 up to 50 ug/mL by agar dilution method; assay type: functional, organism-based; how it was run: as §1
[7] = system: Trichophyton mentagrophytes; assay: Antifungal activity against Trichophyton mentagrophytes ATCC 9972 up to 50 ug/mL by agar dilution method; assay type: functional, organism-based; how it was run: as §1
Candida albicans = assay: Antifungal activity against Candida albicans ATCC 10231 by agar dilution method; assay type: functional, organism-based; how it was run: as §2
Saccharomyces cerevisiae = assay: Antifungal activity against Saccharomyces cerevisiae ATCC 9763 by agar dilution method; assay type: functional, organism-based; how it was run: as §2
Trichophyton rubrum [8] = assay: Antifungal activity against Trichophyton rubrum C 113 by agar dilution method; assay type: functional; how it was run: as §1
Cryptococcus neoformans = assay: Antifungal activity against Cryptococcus neoformans ATCC 32264 by agar dilution method; assay type: functional, organism-based; how it was run: as §2
[9] = system: Trichophyton mentagrophytes; assay: Antifungal activity against Trichophyton mentagrophytes ATCC by agar dilution method; assay type: functional; how it was run: as §1
Microsporum canis [10] = assay: Antifungal activity against Microsporum canis C 112 by agar dilution method; assay type: functional; how it was run: as §1
Aspergillus flavus = assay: Antifungal activity against Aspergillus flavus ATCC 9170 by agar dilution method; assay type: functional, organism-based; how it was run: as §2
Aspergillus niger = assay: Antifungal activity against Aspergillus niger ATCC 9029 by agar dilution method; assay type: functional, organism-based; how it was run: as §2

Structure (SMILES) | MIC (Epidermophyton floccosum [1]) | Activity (Nannizzia gypsea [2]) | Activity (Trichophyton rubrum [3]) | Activity (Aspergillus fumigatus) | MIC (Nannizzia gypsea [4]) | Activity (Epidermophyton floccosum [5]) | Activity (Microsporum canis [6]) | Activity [7] | Activity (Candida albicans) | Activity (Saccharomyces cerevisiae) | MIC (Trichophyton rubrum [8]) | Activity (Cryptococcus neoformans) | MIC [9] | MIC (Microsporum canis [10]) | Activity (Aspergillus flavus) | Activity (Aspergillus niger)
CCC(=O)c1ccc(OC)c(OC)c1 | 50 mg/L (≈ 257 µM) | inactive | inactive | inactive | > 50 mg/L | inactive | inactive | inactive | inactive | inactive | > 50 mg/L | inactive | > 50 mg/L | > 50 mg/L | inactive | inactive
CCC(=O)c1cc(OC)c(OC)c(OC)c1 | > 50 mg/L | inactive | inactive | inactive | > 50 mg/L | inactive | inactive | inactive | inactive | inactive | > 50 mg/L | inactive | > 50 mg/L | > 50 mg/L | inactive | inactive
C=CCc1ccc(O)c(OC)c1 [EUGENOL] | > 50 mg/L | inactive | inactive | inactive | > 50 mg/L | inactive | inactive | inactive | inactive | inactive | > 50 mg/L | inactive | > 50 mg/L | > 50 mg/L | inactive | inactive
CCC(=O)c1ccc2c(c1)OCO2 | 40 mg/L (≈ 224 µM) | inactive | inactive | inactive | > 50 mg/L | inactive | inactive | inactive | inactive | inactive | > 50 mg/L | inactive | > 50 mg/L | > 50 mg/L | inactive | inactive
CC(Cl)C(=O)c1ccc2c(c1)OCO2 (stereo not given) | 6.25 mg/L (≈ 29.4 µM) | inactive | inactive | inactive | 12.5 mg/L (≈ 58.8 µM) | inactive | inactive | inactive | inactive | inactive | 10 mg/L (≈ 47 µM) | inactive | 25 mg/L (≈ 118 µM) | 12.5 mg/L (≈ 58.8 µM) | inactive | inactive
CC(Cl)C(=O)c1ccccc1 (stereo not given) | 15 mg/L (≈ 89 µM) | inactive | inactive | inactive | 20 mg/L (≈ 119 µM) | inactive | inactive | inactive | inactive | inactive | 12.5 mg/L (≈ 74.1 µM) | inactive | 10 mg/L (≈ 59.3 µM) | 6.25 mg/L (≈ 37.1 µM) | inactive | inactive
COc1ccc(C(O)C(C)C)cc1OC (stereo not given) | > 50 mg/L | inactive | inactive | inactive | > 50 mg/L | inactive | inactive | inactive | inactive | inactive | > 50 mg/L | inactive | > 50 mg/L | > 50 mg/L | inactive | inactive
CC(C)(C)C(=O)c1ccccc1 | 50 mg/L (≈ 308 µM) | inactive | inactive | inactive | > 50 mg/L | inactive | inactive | inactive | inactive | inactive | > 50 mg/L | inactive | > 50 mg/L | > 50 mg/L | inactive | inactive
COc1ccc([C@H](O)[C@H](C)Br)cc1OC | 50 mg/L (≈ 182 µM) | inactive | inactive | inactive | > 50 mg/L | inactive | inactive | inactive | inactive | inactive | > 50 mg/L | inactive | > 50 mg/L | > 50 mg/L | inactive | inactive
CCC(O)c1ccc2c(c1)OCO2 (stereo not given) | > 50 mg/L | inactive | inactive | inactive | > 50 mg/L | inactive | inactive | inactive | inactive | inactive | > 50 mg/L | inactive | > 50 mg/L | > 50 mg/L | inactive | inactive
CCC(O)c1ccc2ccccc2c1 (stereo not given) | 40 mg/L (≈ 215 µM) | inactive | inactive | inactive | 40 mg/L (≈ 215 µM) | inactive | inactive | inactive | inactive | inactive | 40 mg/L (≈ 215 µM) | inactive | 25 mg/L (≈ 134 µM) | 50 mg/L (≈ 268 µM) | inactive | inactive
CCC(=O)c1ccc2ccccc2c1 | 40 mg/L (≈ 217 µM) | inactive | inactive | inactive | 40 mg/L (≈ 217 µM) | inactive | inactive | inactive | inactive | inactive | 40 mg/L (≈ 217 µM) | inactive | 25 mg/L (≈ 136 µM) | 50 mg/L (≈ 271 µM) | inactive | inactive
COc1ccc(C(=O)C(C)C)cc1OC | 50 mg/L (≈ 240 µM) | inactive | inactive | inactive | > 50 mg/L | inactive | inactive | inactive | inactive | inactive | 50 mg/L (≈ 240 µM) | inactive | > 50 mg/L | > 50 mg/L | inactive | inactive
C/C=C\c1ccc(O)c(OC)c1 [ISOEUGENOL] | > 50 mg/L | inactive | inactive | inactive | > 50 mg/L | inactive | inactive | inactive | inactive | inactive | > 50 mg/L | inactive | > 50 mg/L | > 50 mg/L | inactive | inactive
C=CCc1cc(OC)c(OC)c(OC)c1 | > 50 mg/L | inactive | inactive | inactive | > 50 mg/L | inactive | inactive | inactive | inactive | inactive | > 50 mg/L | inactive | > 50 mg/L | > 50 mg/L | inactive | inactive
